Measured values as given in ChEMBL document CHEMBL4017482, “4-Connected azabicyclo[5.3.0]decane Smac mimetics-Zn2+ chelators as dual action antitumoral agents” (Bioorg Med Chem Lett, 2017).
The source made the active and inactive calls. The rule behind the calls is not given here.

Assays:
MDA-MB-231 [1] = test: Induction of apoptosis in smac mimetic-sensitive human MDA-MB-231 cells assessed as increase in cleaved casapse-3 at 5 uM measured after 24 hrs by Western blot analysis; format: functional, cell-based
MDA-MB-231 [2] = test: Induction of apoptosis in smac mimetic-sensitive human MDA-MB-231 cells assessed as increase in cleaved PARP level at 5 uM measured after 24 hrs by Western blot analysis; format: functional, cell-based
[3] = Metal chelating activity of compound assessed as 1:1 stoichiometry for compound-Zn2+ complex at 50 uM measured after 15 mins by spectrofluorimetric method; format: functional
Outline: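 Compounds were titrated with Zn2+, and chelation was followed by fluorescence spectroscopy.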

MDA-MB-453 [4] = test: Induction of apoptosis in smac mimetic-resistant human MDA-MB-453 cells assessed as increase in cleaved PARP level at 5 uM measured after 24 hrs by Western blot analysis; format: functional, cell-based
[5] = molecular target: E3 ubiquitin-protein ligase XIAP (Homo sapiens) (UniProt P98170); test: Induction of XIAP degradation in smac mimetic-sensitive human MDA-MB-231 cells at 5 uM measured after 24 hrs by Western blot analysis
Chain of E3 ubiquitin-protein ligase XIAP (Homo sapiens) (P98170 whole entry): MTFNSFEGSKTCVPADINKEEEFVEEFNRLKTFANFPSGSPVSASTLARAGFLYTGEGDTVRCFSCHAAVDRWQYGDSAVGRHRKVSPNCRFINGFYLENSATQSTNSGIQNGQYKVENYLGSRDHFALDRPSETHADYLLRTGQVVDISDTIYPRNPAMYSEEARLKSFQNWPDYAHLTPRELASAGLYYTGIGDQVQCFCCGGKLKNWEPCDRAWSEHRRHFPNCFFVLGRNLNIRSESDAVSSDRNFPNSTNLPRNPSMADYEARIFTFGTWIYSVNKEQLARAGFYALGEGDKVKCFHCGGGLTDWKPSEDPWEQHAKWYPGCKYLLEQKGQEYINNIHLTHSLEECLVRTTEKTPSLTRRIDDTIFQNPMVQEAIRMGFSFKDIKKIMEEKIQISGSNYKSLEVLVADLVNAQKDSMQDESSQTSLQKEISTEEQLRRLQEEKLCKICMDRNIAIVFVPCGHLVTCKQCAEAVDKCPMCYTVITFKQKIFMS

MDA-MB-453 [6] = test: Cytotoxicity against human smac mimetic-sensitive human MDA-MB-453 cells after 24 hrs by CellTiter-Glo assay; details: MDA-MB-453, 24 h
MDA-MB-453 [7] = test: Induction of apoptosis in smac mimetic-resistant human MDA-MB-453 cells assessed as increase in cleaved casapse-3 at 5 uM measured after 24 hrs by Western blot analysis; format: functional, cell-based
MDA-MB-231 [8] = test: Cytotoxicity against human smac mimetic-sensitive human MDA-MB-231 cells after 24 hrs by CellTiter-Glo assay; details: MDA-MB-231, 24 h
[9] = molecular target: E3 ubiquitin-protein ligase XIAP (Homo sapiens) (UniProt P98170); test: Induction of XIAP degradation in smac mimetic-resistant human MDA-MB-453 cells at 5 uM measured after 24 hrs by Western blot analysis

Row | SMILES | Activity [5] | Activity [9] | Activity (MDA-MB-231 [1]) | Activity (MDA-MB-231 [2]) | Activity [3] | Activity (MDA-MB-453 [4]) | IC50 (MDA-MB-453 [6]) [µM] | Activity (MDA-MB-453 [7]) | IC50 (MDA-MB-231 [8]) [µM]
1 | CC[C@H](NC)C(=O)N[C@@H]1C(=O)N2[C@@H](CC[C@@H]1CNC(=O)CN(Cc1ccccn1)Cc1ccccn1)CC[C@H]2C(=O)NC(c1ccccc1)c1ccccc1 | inactive | – | Active | Active | Active | inactive | > 25 | inactive | 6.5
2 | CC[C@H](NC)C(=O)N[C@@H]1C(=O)N2[C@@H](CC[C@@H]1CNC(=O)c1ccccc1)CC[C@H]2C(=O)NC(c1ccccc1)c1ccccc1 | inactive | inactive | Active | Active | – | – | > 25 | – | 4.1
3 | CC[C@H](NC)C(=O)N[C@@H]1C(=O)N2[C@@H](CC[C@@H]1CNC(=O)CCNC(=O)CN(Cc1ccccn1)Cc1ccccn1)CC[C@H]2C(=O)NC(c1ccccc1)c1ccccc1 | inactive | – | inactive | inactive | Active | inactive | > 25 | inactive | > 25

Continued, in another order:

Row | Activity [5] | Activity [9] | SMILES | Activity (MDA-MB-231 [1]) | Activity (MDA-MB-231 [2]) | Activity [3] | Activity (MDA-MB-453 [4]) | IC50 (MDA-MB-453 [6]) [µM] | Activity (MDA-MB-453 [7]) | IC50 (MDA-MB-231 [8]) [µM]
4 | Active | inactive | CC[C@H](NC)C(=O)N[C@@H]1C(=O)N2[C@@H](CC[C@@H]1CNC(=O)CCCCCCCCCCNC(=O)CN(Cc1ccccn1)Cc1ccccn1)CC[C@H]2C(=O)NC(c1ccccc1)c1ccccc1 | Active | Active | Active | inactive | > 25 | inactive | 0.97
5 | inactive | inactive | CC[C@H](NC)C(=O)N[C@@H]1C(=O)N2[C@@H](CC[C@@H]1CNC(=O)c1ccccc1)CC[C@H]2C(=O)N[C@H](C(=O)NCCN(Cc1ccccn1)Cc1ccccn1)c1ccccc1 | – | – | – | – | – | – | –
6 | inactive | Active | CC[C@H](NC)C(=O)N[C@@H]1C(=O)N2[C@@H](CC[C@@H]1CNC(=O)COCCOCCNC(=O)CN(Cc1ccccn1)Cc1ccccn1)CC[C@H]2C(=O)NC(c1ccccc1)c1ccccc1 | inactive | inactive | Active | inactive | > 25 | inactive | > 25
